Consider two molecules from ChEMBL document CHEMBL4024754, “Development of Potent, Protease-Resistant Agonists of the Parathyroid Hormone Receptor with Broad β Residue Distribution” (J Med Chem, 2017).

Activity calls are given as the source filed them. The calls are words filed in the database; no cut-off is given here. Numbered stars: 1 amine (or outer) side, 2 acyl side, 3 side chain; on linkers, the order of the positions; unused ones are H or OH. Square brackets hold non-standard residues; d marks the D form. Peptide text beside a SMILES is read from it. * marks the point of attachment. NH(1S,2S-2-CONH2-cPent) = NC(=O)[C@H]1CCC[C@@H]1N*; ACPC(1S,2S) = N[C@H]1CCC[C@@H]1C(=O)*; X1 = O=C([C@H]1CCC[C@@H]1N[*:1])[*:2]; X2 = O=C([C@H]1CNC[C@@H]1N[*:1])[*:2]

The target in data set [1] is T1, Parathyroid hormone/parathyroid hormone-related peptide receptor (Homo sapiens) (UniProt Q03431).
T1 sequence (whole entry): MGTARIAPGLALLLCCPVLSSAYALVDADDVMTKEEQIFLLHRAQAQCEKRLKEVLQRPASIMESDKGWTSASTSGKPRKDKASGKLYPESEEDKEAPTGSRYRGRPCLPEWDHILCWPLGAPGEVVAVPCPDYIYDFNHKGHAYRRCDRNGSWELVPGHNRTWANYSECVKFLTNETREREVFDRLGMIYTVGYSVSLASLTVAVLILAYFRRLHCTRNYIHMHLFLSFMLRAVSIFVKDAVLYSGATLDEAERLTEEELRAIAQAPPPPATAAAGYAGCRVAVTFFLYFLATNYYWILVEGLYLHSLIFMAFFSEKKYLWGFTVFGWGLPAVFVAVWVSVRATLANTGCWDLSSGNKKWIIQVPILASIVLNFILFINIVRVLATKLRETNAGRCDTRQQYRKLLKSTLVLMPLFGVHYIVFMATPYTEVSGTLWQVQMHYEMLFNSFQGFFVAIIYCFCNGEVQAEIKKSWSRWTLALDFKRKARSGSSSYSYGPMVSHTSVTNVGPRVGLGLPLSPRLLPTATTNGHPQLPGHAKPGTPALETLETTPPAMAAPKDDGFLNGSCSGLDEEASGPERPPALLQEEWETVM
Nature of the data set: Agonist activity at human PTH1 receptor expressed in human GP2.3 cells assessed as induction of cAMP after 12 to 20 mins by luciferase reporter gene assay relative to PTH(1 to 34 residues)-NH2. It counts as functional, cell-based.

In data set [2] the target is T1, Parathyroid hormone/parathyroid hormone-related peptide receptor (Homo sapiens). Put plainly: Agonist activity at human PTH1 receptor expressed in human GP2.3 cells assessed as induction of cAMP at 0.1 to 100 nM preincubated with protease activity quenched SGF up to 4 hrs followed by compound transfer to GP2.3 cells by luciferase reporter gene assay. It counts as functional, cell-based. Summed up: (§1)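 Control samples: simulated gastric fluid neutralized with 10× PBS, or intestinal fluid mixed with acetonitrile/TFA quench solution, before adding peptide. Gastric controls held up to 4 h. Then diluted and tested on luciferin-loaded GP2.3 cells at 100−0.1 nM final, alongside freshly prepared peptide.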

Data set [3] shares this target. Put plainly: Agonist activity at human PTH1 receptor expressed in human GP2.3 cells assessed as induction of cAMP at 0.1 to 100 nM preincubated with protease activity quenched SIF followed by compound transfer to GP2.3 cells by luciferase reporter gene assay. It counts as functional, cell-based. Summed up:
as §1

The subject of data set [4] is Mus musculus. Put plainly: In vivo induction of excessive bloodstream calcium concentration in CD1 mouse at 20 nmol/kg, sc up to 2 hrs by Ca2+/pH analyzer. Format: organism-based. Summed up:
(§2)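 Female CD1 mice (9−12 weeks), n = 5, given 20 nmol/kg subcutaneously in 10 mM citrate/150 mM NaCl/0.05% Tween-80, pH 5.0. Tail vein blood taken before and at times after dosing. Ca2+ measured by Ca2+/pH analyzer. One-way ANOVA with Dunnett's test vs vehicle. Mean ± SEM.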

Data set [5] relates to Mus musculus. Put plainly: In vivo induction of excessive bloodstream calcium concentration in CD1 mouse at 20 nmol/kg, sc after 2 hrs by Ca2+/pH analyzer. It counts as organism-based. Summed up: as §2
A further data set relates to Blood. Nature of the data set: Drug level in CD1 mouse blood at 20 nmol/kg, sc measured up to 2 hrs. Format: ADME, organism-based. The following applies: in vivo. In a few lines: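 Female CD1 mice, n = 5, 20 nmol/kg subcutaneously in citrate/NaCl/Tween-80 vehicle, pH 5.0. 2 μL serum from timed bleeds, mixed with CO2-independent medium, added to GP2.3 cells. Luminescence converted to peptide concentration via a standard curve.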

Data set [6] has as its target T1, Parathyroid hormone/parathyroid hormone-related peptide receptor (Homo sapiens). Nature of the data set: Displacement of [125I]-PTH(1 to 34 residues) from R0 state of human PTHR1 expressed in African green monkey COS7 cell membranes incubated for >1 hr in presence of GTPgammaS by gamma radiation method.

For the molecule `CC[C@H](C)[C@H](NC(=O)[C@H](CCC(=O)O)NC(=O)[C@H](CO)NC(=O)[C@@H](NC(=O)[C@H]1CCC[C@@H]1N)C(C)C)C(=O)N[C@@H](CCC(N)=O)C(=O)N[C@H]1CCC[C@@H]1C(=O)N[C@@H](CCSC)C(=O)N[C@@H](Cc1cnc[nH]1)C(=O)N[C@@H](CC(N)=O)C(=O)N[C@@H](CC(C)C)C(=O)NCC(=O)N[C@@H](CCCCN)C(=O)N[C@H]1CCC[C@@H]1C(=O)N[C@@H](CC(C)C)C(=O)N[C@@H](CC(N)=O)C(=O)N[C@@H](CO)C(=O)N[C@H]1CCC[C@@H]1C(=O)N[C@@H](CCC(=O)O)C(=O)N[C@@H](CCCNC(=N)N)C(=O)N[C@H](C(=O)N[C@H]1CNC[C@@H]1C(=O)N[C@@H](Cc1c[nH]c2ccccc12)C(=O)N[C@@H](CC(C)C)C(=O)N[C@@H](CCCNC(=N)N)C(=O)N[C@H]1CNC[C@@H]1C(=O)N[C@@H](CCCCN)C(=O)N[C@@H](CC(C)C)C(=O)N[C@@H](CCC(N)=O)C(=O)N[C@H]1CCC[C@@H]1C(=O)N[C@H](C(=O)N[C@@H](Cc1cnc[nH]1)C(=O)N[C@@H](CC(N)=O)C(=O)N[C@H]1CCC[C@@H]1C(N)=O)C(C)C)C(C)C` ({ACPC(1S,2S)}-VSEIQ[X1]MHNLGK[X1]LNS[X1]ERV[X2]WLR[X2]KLQ[X1]VHN-{NH(1S,2S-2-CONH2-cPent)}), the fold change (FC) in data set [1] worked out at 8.7. The result in data set [2] and in data set [3] was Active.
With `CC[C@H](C)[C@H](NC(=O)[C@H](CCC(=O)O)NC(=O)[C@H](CO)NC(=O)[C@@H](NC(=O)[C@@H](N)CO)C(C)C)C(=O)N[C@@H](CCC(N)=O)C(=O)N[C@@H](CC(C)C)C(=O)N[C@@H](CCSC)C(=O)N[C@@H](Cc1cnc[nH]1)C(=O)N[C@@H](CC(N)=O)C(=O)N[C@@H](CC(C)C)C(=O)NCC(=O)N[C@@H](CCCCN)C(=O)N[C@H]1CCC[C@@H]1C(=O)N[C@@H](CC(C)C)C(=O)N[C@@H](CC(N)=O)C(=O)N[C@@H](CO)C(=O)N[C@H]1CCC[C@@H]1C(=O)N[C@@H](CCC(=O)O)C(=O)N[C@@H](CCCNC(=N)N)C(=O)N[C@H](C(=O)N[C@H]1CNC[C@@H]1C(=O)N[C@@H](Cc1c[nH]c2ccccc12)C(=O)N[C@@H](CC(C)C)C(=O)N[C@@H](CCCNC(=N)N)C(=O)N[C@H]1CNC[C@@H]1C(=O)N[C@@H](CCCCN)C(=O)N[C@@H](CC(C)C)C(=O)N[C@@H](CCC(N)=O)C(=O)N[C@H]1CCC[C@@H]1C(=O)N[C@H](C(=O)N[C@@H](Cc1cnc[nH]1)C(=O)N[C@@H](CC(N)=O)C(=O)N[C@H]1CCC[C@@H]1C(N)=O)C(C)C)C(C)C` (H-SVSEIQLMHNLGK[X1]LNS[X1]ERV[X2]WLR[X2]KLQ[X1]VHN-{NH(1S,2S-2-CONH2-cPent)}), the fold change (FC) in data set [1] is 3.2. The Activity entry in the data set with Mus musculus [4] is listed as “Toxic”; in the data set on Mus musculus [5], “Non-Toxic”. For the same molecule, in the data set on Blood, the Drug uptake entry is “Active”. Further, in data set [6], the inhibition result was “Active”.
